# Compound activity (PubChem BioAssay)
# FN deposit inh: fibronectin deposition inhibition | AH1F fibroblasts, Alexa488-fibronectin deposition fluorescence, overnight | inhibition, % at 12.6 µM | actives 0.086% (n = 350,000);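 active = mean inhibition across replicates of 30% or more, regardless of how many single replicates reach that level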;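 also: positive control wells lacked labelled fibronectin entirely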
#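 Schedule: 1 h cell adhesion before compound, then overnight fibronectin incubation; test system: AH1F fibroblast monolayer depositing Alexa488-labelled fibronectin into matrix; quantity: 10000 AH1F cells per well; probe or stimulus: fluorescent fibronectin at 24 nM final; signal: fluorescence, ex 485 nm, em 525 nm; evaluation: percent inhibition as loss of matrix-bound fibronectin fluorescence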
# ERp5 inh: blocks human ERp5 reductase activity on insulin | Q15084 | ERp5 insulin aggregation, absorbance 650 nm, 90 min | inhibition, % at 9.99 µM | actives 0.05% (n = 350,000);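 active = mean replicate inhibition above about 25%, with every replicate also reaching it, limit read from the data, passing the limit was not always enough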
# Target sequence (Q15084 whole entry, looked up): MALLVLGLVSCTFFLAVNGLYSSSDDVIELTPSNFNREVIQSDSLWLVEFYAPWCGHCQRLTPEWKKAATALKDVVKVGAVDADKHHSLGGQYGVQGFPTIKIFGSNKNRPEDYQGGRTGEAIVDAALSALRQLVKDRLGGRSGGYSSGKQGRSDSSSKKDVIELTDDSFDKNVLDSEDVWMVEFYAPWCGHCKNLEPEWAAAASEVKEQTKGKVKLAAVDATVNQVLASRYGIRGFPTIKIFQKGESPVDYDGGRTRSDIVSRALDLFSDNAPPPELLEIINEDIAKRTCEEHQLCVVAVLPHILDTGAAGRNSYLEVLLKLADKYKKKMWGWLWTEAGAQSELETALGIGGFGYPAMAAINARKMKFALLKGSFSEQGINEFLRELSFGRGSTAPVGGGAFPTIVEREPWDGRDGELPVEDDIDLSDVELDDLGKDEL
# PDI turbidity: blocks human protein disulfide isomerase activity; PDI insulin aggregation turbidity, A650, 90 min; inhibition, % at 10 µM; actives 0.052% (n = 350,000); P07237;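 active = mean inhibition across replicates of 30% or more, whatever share of single replicates reach that level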
# SIRT5 inh: inhibitors of human sirtuin-5 desuccinylase; Purified SirT5, succinyl-peptide AMC, trypsin-coupled fluorescence; Q9NXA8; inhibition, % at 15 µM; actives 1.1% (n = 330,000); in the data active = inhibition above about 15%
# AF4-AF9 inh: MLL-AF4/AF9 protein interaction inhibition. P42568. AlphaScreen, biotin-AF4 peptide binding to FLAG-AF9. inhibition, % at 10 µM. actives 0.47% (n = 350,000);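 active = every replicate reaching a set inhibition limit, whatever the replicate mean, cut at about 25% in these data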;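 also: 0% = plate neutral control median and 100% = total signal loss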
# Active calls of the source: *; ? = inconclusive; nt = no result given; ! = a repeat was not active. Only some compounds are listed: those with a hit (about 1.3% of all), similar ones and a draw of the others.
SMILES,FN deposit inh,ERp5 inh,PDI turbidity,SIRT5 inh,AF4-AF9 inh
COc1ccc(Nc2c([N+](=O)[O-])ccc3c2=NC2(CCCCC2)N=3)cc1,23,3,8,-1,34*
COc1ccc(Nc2nc(C)cc(C)c2C(N)=O)cc1,nt,nt,-4,nt,nt
COc1ccc(C(CCNCc2ccc(N(C)C)cc2)c2ccccc2)cc1 (stereo unspecified),0,0,9,-7,50*
C[C@@H]1CCCCO[C@@H](CN(C)Cc2ccc(Cl)c(Cl)c2)[C@H](C)CN([C@@H](C)CO)C(=O)c2cc(NC(=O)NC3CCCCC3)ccc2O1,nt,6,nt,1,4
COc1ccccc1/C=C/C(=O)NCC(=O)N/N=C/c1ccc(C)o1,3,2,-1,100*,1
CC(C)OCCCn1c(SCC(=O)N2CCc3ccccc32)nc2ccccc2c1=O,-4,-2,13,21*,-1
C[C@@H](NC(=O)[C@@H]1[C@@H](CO)[C@@H]2Cn3c(cccc3=O)[C@H]1N2Cc1ccccc1)c1ccccc1,nt,5,nt,7,-1
CCC(C)NC(=O)CCn1c(-c2ccc(F)cc2)cc(C(C)=O)c1C (stereo unspecified),-3,3,-10,-3,-3
CN(C)S(=O)(=O)c1ccc(Cl)c(NC(=O)CSc2nnnn2-c2ccc(O)cc2)c1,14,1,41*,0,2
C[C@@H]1CN([C@@H](C)CO)C(=O)c2cc(NC(=O)Cc3cn(C)c4ccccc34)ccc2O[C@@H]1CN(C)S(=O)(=O)c1ccc(F)cc1,nt,-1,nt,0,-2
CCCN1C[C@H](C)[C@H](OC)CN(C)C(=O)c2ccc(NC(=O)Nc3cccc(F)c3)cc2OC[C@H]1C,-1,0,nt,7,5
CCc1nc2c(OCc3ccc(F)c(F)c3)cccn2c1N(C)C(=O)CC(C)C,4,7,-3,5,1
CCN(CC)S(=O)(=O)c1ccc(C(=O)N2CCc3ccccc32)cc1,-1,-3,0,16*,-1
O=C(C[C@H]1CC[C@@H](NC(=O)Nc2cccc(F)c2)[C@@H](CO)O1)NCC1CCCCC1,16,1,nt,0,-1
Cc1nn(-c2ccc(Cl)cc2)c(N)c1C(O)(CSc1nccn1C)C(F)(F)F (stereo unspecified),-4,nt,-5,nt,nt
CS(=O)(=O)N1[C@H](CO)[C@H](c2ccccc2)C12CN(C(=O)c1ccccc1F)C2,-1,?,nt,-4,-1
Cc1noc(C)c1COc1ccc(C(=O)N2CCN(S(=O)(=O)c3ccccc3)CC2)cc1,2,-5,-4,1,2
CN(C)CCCCCCNC(=O)[C@@H]1C[C@@H]2C(=O)N3CCC[C@H]3C(=O)N2[C@@H]1c1ccc(O)cc1,nt,0,nt,6,29*
C=CCN(Cc1nc(-c2ccc(OC)cc2)no1)C(=O)c1ccc2c(c1)OCO2,-1,-2,2,17*,-2
CC(C)NC(=O)c1cccc(Br)c1,nt,2,4,28*,-38
COc1ccc(C(=O)NC(C)C2CC3CCC2C3)cc1 (stereo unspecified),4,5,-3,-1,-2
CN1CCN(CCCNC(=O)c2ccc(NC(=O)C3=CSCCO3)cc2)CC1,15,0,2,0,-3
NC(=O)NCC#Cc1ccc2c(c1)[C@]1(C(=O)N2)[C@H](c2ccc(OCCO)cc2)N2[C@H](c3ccccc3)[C@H](c3ccccc3)OC(=O)[C@H]2[C@@H]1C(=O)O,nt,7,nt,3,1
O=C(Cn1ccnc1[N+](=O)[O-])NCc1ccccc1,-7,-6,-2,1,-2
O=C(NCCC1=CCCCC1)C1CCN(S(=O)(=O)N2CCCC2)CC1,-6,0,1,-6,2
SMILES,FN deposit inh,ERp5 inh,PDI turbidity,SIRT5 inh,AF4-AF9 inh
CCCN1[C@@H]2c3ccc(-c4cccc(OC)c4)c(=O)n3C[C@@H]2[C@@H](CO)[C@@H]1C(=O)OC,-1,0,nt,16*,-1
CCN1CCN(CCNC(=O)c2ccc3c(c2)N(Cc2ccc(F)cc2)C(=O)/C(=C/c2ccccc2)S3)CC1,8,1,16,-2,58*
O=C(CN1CCOCC1)N/N=C/c1ccc(-c2ccc(C(=O)O)cc2)o1,-2,6,6,17*,3
C[C@@H]1CN([C@H](C)CO)C(=O)c2cccc(NS(=O)(=O)c3cccs3)c2O[C@H]1CN(C)Cc1ccccc1,-4,4,-1,26*!,-1
COc1ccc(OC)c(NC2=C(Cl)C(=O)N(Cc3ccccc3)C2=O)c1,-1,-4,0,-2,27*
C[C@H]1CN([C@@H](C)CO)S(=O)(=O)c2ccc(/C=C/c3ccccc3)cc2O[C@@H]1CN(C)C(=O)C1CC1,-10,0,nt,9,9
CCN(CC)C(=O)CSC1=Nc2ccccc2C2=NC(Cc3c[nH]c4ccccc34)C(=O)N12 (stereo unspecified),4,nt,25,nt,nt
Nc1cc2c(cc1Cl)-c1ccccc1C2=NO,8,-12,-13,24*,7
CC(C)C1C(=O)N(Cc2cn(Cc3ccco3)nn2)CCS(=O)(=O)N1Cc1ccc(-c2ccc(F)cc2)cc1 (stereo unspecified),nt,4,2,25*,-3
N#C[C@H]1[C@@H](c2ccccc2-c2ccccc2)[C@@H](CO)N1c1ncc(-c2ccccc2)s1,-4,1,nt,24*,-1
C[C@H](CO)N1C[C@H](C)[C@@H](CN(C)Cc2ccc(-c3ccccc3)cc2)Oc2ccc(NC(=O)Cc3ccccc3)cc2CC1=O,nt,2,nt,5,3
CN1CCN(C(=O)c2cccc(-c3cccc4nccn34)c2)CC1,0,5,9,0,0
C[C@@H]1CCCCO[C@H](CN(C)C(=O)Nc2ccc3c(c2)OCO3)[C@H](C)CN([C@@H](C)CO)C(=O)c2cc(NC(=O)Nc3ccc(F)cc3)ccc2O1,nt,-4,nt,5,4
COC(=O)C(CC#Cc1ccc2c(c1)[C@]1(C(=O)N2)[C@H](C(=O)NC[C@H](O)c2ccccc2)[C@H]2C(=O)O[C@H](c3ccccc3)[C@H](c3ccccc3)N2[C@@H]1c1ccccc1OCCO)C(=O)OC,nt,-3,nt,19*,-4
Cc1ccc(C(=O)NC2CC3CCC(C2)N3Cc2ccco2)cc1 (stereo unspecified),0,nt,-6,nt,nt
CC1(C)CC[C@]2(C(=O)O)CC[C@]3(C)C(=CC[C@@H]4[C@@]5(C)CC[C@H](O[C@@H]6O[C@H](C(=O)O)[C@@H](O)[C@H](O[C@@H]7OC[C@H](O)[C@H](O)[C@H]7O)[C@H]6O)C(C)(C)[C@@H]5CC[C@]43C)[C@@H]2C1,51*,-1,88*,nt,0
COC(=O)c1ccc(N2NC(=O)/C(=C/c3ccc(-c4ccc(Cl)c(C(=O)O)c4)o3)C2=O)cc1,0,13,4,23*,1
C[C@@H]1CN([C@H](C)CO)C(=O)c2cccc(NC(=O)CCCCCC(=O)Nc3ccccc3N)c2O[C@@H]1CN(C)Cc1ccc(Oc2ccccc2)cc1,nt,-4,nt,1,-2
C[C@H]1CN([C@@H](C)CO)S(=O)(=O)c2ccc(Br)cc2O[C@@H]1CN(C)Cc1ccncc1,2,-4,nt,-1,-1
CCNC(=S)N/N=C/c1cc(C)n(-c2ccc(Cl)cc2)c1C,-34,1,4,16*,3
Cc1ccc(C2CC(=O)C=C(NCC(C)C)C2)cc1 (stereo unspecified),0,8,-1,15*,2
COc1ccc2nc(Nc3nc(C)c(C(C)=O)s3)sc2c1,-4,nt,-5,nt,nt
COc1ccccc1-n1cnc2cc(NCc3ccccn3)ccc21,-2,nt,-6,nt,nt
